Experimental findings from ChEMBL document CHEMBL3817745, “Structure-Activity Relationship for the 4(3H)-Quinazolinone Antibacterials” (J Med Chem, 2016) are described below.

Data set [1] deals with Staphylococcus aureus. Nature of the data set: Antibacterial activity against methicillin-susceptible Staphylococcus aureus ATCC 29213 incubated for 16 to 20 hrs by microdilution method. Format: functional.
In data set [2] the test system is Mus musculus. Nature of the data set: AUC (0 to last) in ICR mouse peritonitis model infected with methicillin resistant Staphylococcus aureus ATCC 27660 at 5 mg/kg, iv administered as single dose measured up to 8 hrs by UPLC analysis. The conditions noted are these: in vivo. Format: ADME, organism-based. Set-up: dose 5 mg/kg, route intravenous, time 0 - last. An outline of the steps: (§1)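 Fast PK: female ICR mice (n = 2 per time point) given single tail-vein iv injection at 5, 10 or 20 mg/kg in 25% DMSO/65% propylene glycol/10% water (2.5, 5 or 10 mg/mL); terminal cardiac blood at 5 min, 40 min, 2, 4, 8 h; plasma analysed by UPLC with internal standard calibration.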

The next data set concerns HepG2. Nature of the data set: Cytotoxicity against human HepG2 cells incubated for 16 hrs by XTT assay. Format: cell-based. The note with it: HepG2, 16 h. An outline of the steps:
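HepG2 cells were tested with an XTT viability read-out, in triplicate. IC50 was obtained by nonlinear regression.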
(In general: Tetrazolium dyes change colour on reduction, which living cells bring about.)

Data set [3] can be described thus: Hemolytic activity against human RBC at 64 ug/ml relative to control. The conditions noted are these: erythrocyte. Format: ADME, cell-based, Erythrocyte. The essentials: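 Hemolysis was measured at a fixed 64 μg/mL on a 10% red-cell suspension from heparinized human blood. Triton-X served as the positive control, and results are given as percent hemolysis.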

The test system of data set [4] is Staphylococcus aureus. Kind of data set: Antibacterial activity against mecA-positive methicillin/oxacillin/tetracycline-resistant Staphylococcus aureus ATCC 27660 incubated for 16 to 20 hrs by microdilution method. It is filed as functional.
For data set [5], the system named is Staphylococcus aureus. Nature of the data set: Antibacterial activity against mecA-positive multidrug resistant Staphylococcus aureus COL NRS100 incubated for 16 to 20 hrs by microdilution method. Format: functional. A general note: Broth dilution looks for growth in wells or tubes with falling amounts of substance.
Data set [6] concerns Staphylococcus aureus. Kind of data set: Antibacterial activity against vancomycin/methicillin-resistant Staphylococcus aureus VRS1 clinical isolate incubated for 16 to 20 hrs by microdilution method. It is filed as functional.
The test system of data set [7] is Staphylococcus aureus. Kind of data set: Antibacterial activity against vancomycin/methicillin-resistant Staphylococcus aureus VRS2 clinical isolate incubated for 16 to 20 hrs by microdilution method. It is filed as functional.
Data set [8] deals with Staphylococcus epidermidis. Nature of the data set: Antibacterial activity against Staphylococcus epidermidis ATCC 35547 incubated for 16 to 20 hrs by microdilution method. It is filed as functional. The essentials: (§2)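 CLSI broth microdilution. 2-fold serial dilutions were made in cation-adjusted Mueller–Hinton broth, with 5% lysed horse blood added for Streptococcus strains, in triplicate. Inoculum 5×10^5 CFU/mL. Plates incubated 36 °C for 16–20 h. MIC taken as the lowest concentration visibly inhibiting growth.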

The next data set relates to Streptococcus oralis. Kind of data set: Antibacterial activity against Streptococcus oralis ATCC 9811 incubated for 16 to 20 hrs by microdilution method. It is filed as functional. An outline of the steps:
as §2

A further data set deals with Streptococcus pyogenes. Kind of data set: Antibacterial activity against Streptococcus pyogenes ATCC 49399 incubated for 16 to 20 hrs by microdilution method. Format: functional. An outline of the steps: as §2
Another data set concerns Bacillus cereus. Kind of data set: Antibacterial activity against Bacillus cereus ATCC 13061 incubated for 16 to 20 hrs by microdilution method. Format: functional. An outline of the steps: as §2
In the next data set the test system is Bacillus licheniformis. Nature of the data set: Antibacterial activity against Bacillus licheniformis ATCC 12759 incubated for 16 to 20 hrs by microdilution method. It is filed as functional. The essentials: as §2
In data set [9] the test system is Enterococcus faecalis. Nature of the data set: Antibacterial activity against methicillin-susceptible Enterococcus faecalis ATCC 29212 incubated for 16 to 20 hrs by microdilution method. Format: functional. The essentials: as §2
Data set [10] relates to Enterococcus faecalis. Nature of the data set: Antibacterial activity against vancomycin-resistant Enterococcus faecalis 99 clinical isolate incubated for 16 to 20 hrs by microdilution method. It is filed as functional.
Another data set has as its system Enterococcus faecium. Nature of the data set: Antibacterial activity against Enterococcus faecium NCTC 7171 incubated for 16 to 20 hrs by microdilution method. It is filed as functional. The essentials: as §2
A further data set deals with Klebsiella pneumoniae. Nature of the data set: Antibacterial activity against Klebsiella pneumoniae ATCC 700603 incubated for 16 to 20 hrs by microdilution method. It is filed as functional. The essentials:
as §2

A further data set relates to Acinetobacter baumannii. Nature of the data set: Antibacterial activity against Acinetobacter baumannii ATCC 17961 incubated for 16 to 20 hrs by microdilution method. It is filed as functional. An outline of the steps:
as §2

For the next data set, the system named is Pseudomonas aeruginosa. Nature of the data set: Antibacterial activity against Pseudomonas aeruginosa […] incubated for 16 to 20 hrs by microdilution method. It is filed as functional. An outline of the steps: as §2
Another data set relates to Escherichia coli. Nature of the data set: Antibacterial activity against Escherichia coli ATCC 25922 incubated for 16 to 20 hrs by microdilution method. Format: functional. An outline of the steps:
as §2

Another data set concerns Klebsiella aerogenes. Kind of data set: Antibacterial activity against Enterobacter aerogenes ATCC 35029 incubated for 16 to 20 hrs by microdilution method. Format: functional. An outline of the steps: as §2
Data set [11] deals with Mus musculus. Nature of the data set: AUC (0 to last) in ICR mouse peritonitis model infected with methicillin resistant Staphylococcus aureus ATCC 27660 at 10 mg/kg, iv administered as single dose measured up to 8 hrs by UPLC analysis. The conditions noted are these: in vivo, 8 h. Set-up: dose 10 mg/kg, time 0 - last, route intravenous. It is filed as ADME, organism-based. An outline of the steps:
as §1

The subject of data set [12] is Staphylococcus aureus. Nature of the data set: Antibacterial activity against mecA-positive multidrug resistant Staphylococcus aureus NRS119 incubated for 16 to 20 hrs by microdilution method. It is filed as functional.
The subject of data set [13] is Staphylococcus aureus. Kind of data set: Antibacterial activity against mecA-positive multidrug resistant Staphylococcus aureus NRS120 incubated for 16 to 20 hrs by microdilution method. It is filed as functional.
In data set [14] the test system is Staphylococcus haemolyticus. Nature of the data set: Antibacterial activity against Staphylococcus haemolyticus ATCC 29970 incubated for 16 to 20 hrs by microdilution method. It is filed as functional.

Values after ≈ are worked out from the molar mass of the structure shown.

As usually defined, the MIC is the lowest concentration that inhibits growth of the organism. A lower MIC goes with a more susceptible organism. As usually defined, the IC50 is the concentration that gives 50% inhibition. For `CC(=O)Nc1cccc(-n2c(/C=C/c3ccc(C#N)cc3)nc3ccccc3c2=O)c1`, the MIC with Staphylococcus aureus [1] came to 0.25 µg/mL (≈ 0.615 µM); in the data set with Staphylococcus aureus [4] it was 1 µg/mL (≈ 2.46 µM); with Staphylococcus aureus [5] it was 1 µg/mL (≈ 2.46 µM); against Staphylococcus aureus [6], 4 µg/mL (≈ 9.84 µM); with Staphylococcus aureus [7] it was 0.125 µg/mL (≈ 0.308 µM); in [8], 0.06 µg/mL (≈ 0.148 µM). Moreover, the MIC with Streptococcus oralis was above 128 µg/mL; in the data set on Streptococcus pyogenes, above 128 µg/mL; in the data set on Bacillus cereus, above 128 µg/mL; against Bacillus licheniformis, above 128 µg/mL; in the data set with Enterococcus faecalis [9] it was 128 µg/mL (≈ 315 µM); in the data set with Enterococcus faecalis [10], 64 µg/mL (≈ 157 µM). Besides, the MIC is above 128 µg/mL against Enterococcus faecium; at least 16 µg/mL in the data set with Klebsiella pneumoniae; at least 16 µg/mL against Acinetobacter baumannii; at least 16 µg/mL with Pseudomonas aeruginosa; at least 16 µg/mL against Escherichia coli; at least 16 µg/mL against Klebsiella aerogenes. In the data set with Mus musculus [2], this compound yielded an AUClast of 38 µg·min/mL. For the same compound, the IC50 in the data set with HepG2 stood at 51 µg/mL (≈ 125 µM). Moreover, the Activity in [3] is reported as below 1%.

Consider `N#Cc1ccc(/C=C/c2nc3ccccc3c(=O)n2-c2cccc(N)c2)cc1`, for which the MIC was 0.5 µg/mL (≈ 1.37 µM) in the data set on Staphylococcus aureus [1]; 4 µg/mL (≈ 11 µM) against Staphylococcus aureus [5]; 4 µg/mL (≈ 11 µM) with Staphylococcus aureus [12]; 4 µg/mL (≈ 11 µM) against Staphylococcus aureus [13]; 8 µg/mL (≈ 22 µM) against Staphylococcus aureus [6]; 4 µg/mL (≈ 11 µM) with Staphylococcus aureus [7]. Besides, the MIC in [8] was 0.125 µg/mL (≈ 0.343 µM); in data set [14], 1 µg/mL (≈ 2.74 µM); in the data set with Streptococcus oralis, above 128 µg/mL; against Streptococcus pyogenes, above 128 µg/mL; in the data set on Bacillus cereus it was above 128 µg/mL; against Bacillus licheniformis, above 128 µg/mL. For the same compound, the MIC is above 128 µg/mL against Enterococcus faecalis [9]; 16 µg/mL (≈ 43.9 µM) against Enterococcus faecalis [10]; above 128 µg/mL in the data set on Enterococcus faecium; at least 16 µg/mL against Klebsiella pneumoniae; at least 16 µg/mL with Acinetobacter baumannii; at least 16 µg/mL against Pseudomonas aeruginosa. Besides, the MIC in the data set with Escherichia coli and with Klebsiella aerogenes was at least 16 µg/mL in each case. Also, the AUClast in the data set on Mus musculus [11] was found to be 204 µg·min/mL. For the same compound, the IC50 in the data set with HepG2 was 77.2 µg/mL (≈ 212 µM). The compound further returned an Activity in [3] of 3.3%.

As for `N#Cc1ccc(/C=C/c2nc3ccccc3c(=O)n2-c2cccc(O)c2)cc1`, the MIC in the data set with Staphylococcus aureus [1] was 0.03 µg/mL (≈ 0.0821 µM); against Staphylococcus aureus [4] it was 0.5 µg/mL (≈ 1.37 µM); in the data set on Staphylococcus aureus [5], 0.25 µg/mL (≈ 0.684 µM); against Staphylococcus aureus [12] it was 0.125 µg/mL (≈ 0.342 µM); in the data set on Staphylococcus aureus [13] it was 0.125 µg/mL (≈ 0.342 µM); in the data set on Staphylococcus aureus [6] it was 0.5 µg/mL (≈ 1.37 µM). Also, the MIC in the data set on Staphylococcus aureus [7] was 0.06 µg/mL (≈ 0.164 µM); in data set [8], 0.125 µg/mL (≈ 0.342 µM); in data set [14] it was 0.125 µg/mL (≈ 0.342 µM); against Streptococcus oralis, above 128 µg/mL; with Streptococcus pyogenes, above 128 µg/mL; against Bacillus cereus, above 128 µg/mL. Besides, the MIC against Bacillus licheniformis is above 128 µg/mL; against Enterococcus faecalis [9], 128 µg/mL (≈ 350 µM); in the data set on Enterococcus faecalis [10], 64 µg/mL (≈ 175 µM); against Enterococcus faecium, above 128 µg/mL; against Klebsiella pneumoniae it was at least 16 µg/mL; in the data set with Acinetobacter baumannii it was at least 16 µg/mL. Also, the MIC with Pseudomonas aeruginosa, in the data set with Escherichia coli and against Klebsiella aerogenes was at least 16 µg/mL throughout. In the data set on Mus musculus [2], this compound gave an AUClast of 26.8 µg·min/mL. The compound also had an IC50 in the data set on HepG2 of 53.6 µg/mL (≈ 147 µM). This compound had an Activity in data set [3] below 1%.

Take `N#Cc1ccc(/C=C/c2nc3ccccc3c(=O)n2-c2cccc(C(=O)NCCO)c2)cc1`: the MIC in the data set with Staphylococcus aureus [1] is 1 µg/mL (≈ 2.29 µM); with Enterococcus faecium it was at least 8 µg/mL; in the data set on Klebsiella pneumoniae it was at least 16 µg/mL; against Acinetobacter baumannii, at least 16 µg/mL; in the data set with Pseudomonas aeruginosa it was at least 16 µg/mL; against Escherichia coli it was at least 16 µg/mL. The same compound came in with an MIC against Klebsiella aerogenes of at least 16 µg/mL. Further, the AUClast with Mus musculus [11] came out at 425 µg·min/mL. In the data set on HepG2, the IC50 is 70.2 µg/mL (≈ 161 µM). Moreover, in data set [3], the Activity is below 1%.

For the compound `CC(=O)Nc1cccc(-n2c(/C=C/c3ccc(F)cc3)nc3ccccc3c2=O)c1`, the MIC against Staphylococcus aureus [1] is 1 µg/mL (≈ 2.5 µM); against Enterococcus faecium, at least 8 µg/mL; in the data set with Klebsiella pneumoniae, at least 16 µg/mL; against Acinetobacter baumannii, at least 16 µg/mL; against Pseudomonas aeruginosa it was at least 16 µg/mL; against Escherichia coli, at least 16 µg/mL. Moreover, the MIC against Klebsiella aerogenes is at least 16 µg/mL. The compound also came in with an AUClast in the data set on Mus musculus [11] of 284 µg·min/mL. Further, inhibition in the data set on HepG2 was half-maximal at 46.6 µg/mL (≈ 117 µM) (IC50). In data set [3], this compound registered an Activity of 3.6%.
